Assays:
Salmonella typhimurium = assay: Bactericidal activity against Salmonella typhimurium ATCC 14028; type: functional, Salmonella enterica subsp. enterica serovar Typhimurium; details: Salmonella enterica, read-out: MBC99.9
Procedure, shortened: (§1)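 Wells from the 24 h, 37 °C MHB microdilution plates (bacteria at a final (0.5−1) × 10^5 CFU/mL; peptide diluted in 0.2% BSA) were plated on agar and incubated overnight. MBC is the lowest concentration killing >99.9% of cells. Each test was reproduced at least 3 times.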

Escherichia coli [1] = assay: Antibacterial activity against Escherichia coli ATCC 25922 after 18 hrs in presence of FeCl3 by broth dilution method; type: functional; details: ATCC 25922, 18 h
[2] = Antibacterial activity against Salmonella pullorum ATCC 7913 after 24 hrs; type: functional, Salmonella enterica subsp. enterica serovar Pullorum; details: Salmonella enterica, ATCC 7913, 24 h
Procedure, shortened: (§2)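 Broth microdilution. Mid-log bacteria in MHB at a final (0.5−1) × 10^5 CFU/mL were mixed with equal volumes of peptide serially diluted in 0.2% BSA. Plates were incubated 24 h at 37 °C and read at A492. MIC is the lowest concentration inhibiting 95% of growth. Each test was repeated at least 3 times.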

Candida albicans [3] = assay: Antifungal activity against Candida albicans cgmcc 2.2086 after 48 hrs by broth microdilution method; type: functional; details: cgmcc 2.2086, 48 h
Procedure, shortened: (§3)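 Modified CLSI M27-A2 broth microdilution. Yeast at (0.5−1) × 10^3 CFU/mL in MOPS-buffered RPMI 1640 was mixed 1:1 with peptide serially diluted in 0.2% BSA and incubated 48 h at 28 °C. Absorbance was read at 492 nm; MIC is the lowest concentration inhibiting 95% of growth. Triplicate, three biological replicates.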

Escherichia coli [4] = assay: Antibacterial activity against Escherichia coli ATCC 25922 after 18 hrs in presence of NH4Cl by broth dilution method; type: functional; details: ATCC 25922, 18 h
Candida albicans [5] = assay: Antifungal activity against Candida albicans cgmcc 2.2086 in presence of KCl by broth dilution method; type: functional
Candida albicans [6] = assay: Fungicidal activity against Candida albicans SP3903 after 96 hrs; type: functional; details: SP3903, 96 h, read-out: MFC99.9
Procedure, shortened: (§4)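 After the 48 h, 28 °C broth microdilution in MOPS-buffered RPMI 1640 (inoculum (0.5−1) × 10^3 CFU/mL), 50 μL from each well was plated on YM agar for a further 48 h at 28 °C. MFC is the lowest concentration killing at least 99.9% of cells. Triplicate, three biological replicates.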

Candida albicans [7] = assay: Antifungal activity against Candida albicans cgmcc 2.2086 in presence of MgCl2 by broth dilution method; type: functional
Candida albicans [8] = assay: Antifungal activity against fluconazole-resistant Candida albicans 56214 after 48 hrs by broth microdilution method; type: functional; details: Candida albicans, 56214, 48 h; procedure, shortened: as §3
Staphylococcus aureus [9] = assay: Bactericidal activity against methicillin-resistant Staphylococcus aureus ATCC 4330; type: functional; details: read-out: MBC99.9
Procedure, shortened: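 Bacteria at (0.5−1) × 10^5 CFU/mL in MHB were exposed to serially diluted peptide (0.2% BSA) for 24 h at 37 °C, then 50 μL aliquots were plated on agar overnight. MBC is the lowest concentration killing >99.9% of cells. At least 3 repeats.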

Candida albicans [10] = assay: Fungicidal activity against Candida albicans 14936 after 96 hrs; type: functional; details: Candida albicans, 14936, 96 h; read-out: MFC99.9; procedure, shortened: as §4
Staphylococcus aureus [11] = assay: Bactericidal activity against Staphylococcus aureus ATCC 29213; type: functional; details: read-out: MBC99.9; procedure, shortened: as §1
Candida albicans [12] = assay: Antifungal activity against Candida albicans cgmcc 2.2086 in presence of NH4Cl by broth dilution method; type: functional
Candida tropicalis = assay: Antifungal activity against Candida tropicalis cgmcc 2.1975 after 48 hrs by broth microdilution method; type: functional; details: cgmcc 2.1975, 48 h
Procedure, shortened: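 Modified CLSI M27-A2 broth microdilution. Yeast were suspended in MOPS-buffered RPMI 1640 at a final (0.5−1) × 10^3 CFU/mL and mixed 1:1 with peptide serially diluted in 0.2% BSA. Plates were incubated 48 h at 28 °C and read at A492. MIC is the lowest concentration giving 95% inhibition. Run in triplicate with three biological replicates.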

Candida albicans [13] = assay: Fungicidal activity against Candida albicans SP3902 after 96 hrs; type: functional; details: SP3902, 96 h, read-out: MFC99.9; procedure, shortened: as §4
Escherichia coli [14] = assay: Bactericidal activity against Escherichia coli ATCC 25922; type: functional; details: read-out: MBC99.9; procedure, shortened: as §1
Escherichia coli [15] = assay: Antibacterial activity against Escherichia coli ATCC 25922 after 18 hrs in presence of ZnCl2 by broth dilution method; type: functional; details: ATCC 25922, 18 h
Candida parapsilosis = assay: Fungicidal activity against Candida parapsilosis cgmcc 2.3989 after 96 hrs; type: functional; details: Lodderomyces parapsilosis, cgmcc 2.3989, 96 h; read-out: MFC99.9
Procedure, shortened: (§5)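 Wells from the 48 h, 28 °C RPMI 1640/MOPS microdilution plates were plated on YM agar and incubated a further 48 h at 28 °C. MFC is the lowest concentration killing at least 99.9% of cells. Run in triplicate with three biological replicates.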

Candida albicans [16] = assay: Antifungal activity against Candida albicans isolated from alveolar fluid after 48 hrs by broth microdilution method; type: functional; procedure, shortened: as §3
Candida albicans [17] = assay: Fungicidal activity against fluconazole-resistant Candida albicans 56452 after 96 hrs; type: functional; details: Candida albicans, 56452, 96 h; read-out: MFC99.9; procedure, shortened: as §4
Pichia kudriavzevii = assay: Fungicidal activity against Candida krusei cgmcc 2.1857 after 96 hrs; type: functional; details: cgmcc 2.1857, 96 h, read-out: MFC99.9; procedure, shortened: as §5
Escherichia coli [18] = assay: Antibacterial activity against Escherichia coli ATCC 25922 after 18 hrs in presence of NaCl by broth dilution method; type: functional; details: ATCC 25922, 18 h
Candida albicans [19] = assay: Antifungal activity against Candida albicans cgmcc 2.2086 in presence of CaCl2 by broth dilution method; type: functional
Candida albicans [20] = assay: Antifungal activity against Candida albicans 14936 after 48 hrs by broth microdilution method; type: functional; details: Candida albicans, 14936, 48 h; procedure, shortened: as §3
Staphylococcus aureus [21] = assay: Antibacterial activity against Staphylococcus aureus ATCC 29213 after 24 hrs; type: functional; details: ATCC 29213, 24 h
Procedure, shortened: (§6)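 Modified NCCLS broth microdilution. Mid-log bacteria at (0.5−1) × 10^5 CFU/mL in MHB were mixed 1:1 with peptide serially diluted in 0.2% BSA and incubated 24 h at 37 °C. Absorbance was read at 492 nm; MIC is the lowest concentration inhibiting 95% of growth. At least 3 repeats.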

Staphylococcus aureus [22] = assay: Antibacterial activity against methicillin-resistant Staphylococcus aureus ATCC 4330 after 24 hrs; type: functional; details: ATCC 4330, 24 h; procedure, shortened: as §6
[23] = system: Staphylococcus epidermidis; assay: Antibacterial activity against Staphylococcus epidermidis ATCC 12228 after 24 hrs; type: functional; details: ATCC 12228, 24 h; procedure, shortened: as §2
Candida albicans [24] = assay: Antifungal activity against Candida albicans cgmcc 2.2086 in presence of FeCl3 by broth dilution method; type: functional
Candida albicans [25] = assay: Antifungal activity against Candida albicans cgmcc 2.2086 in presence of ZnCl2 by broth dilution method; type: functional
[26] = system: Staphylococcus epidermidis; assay: Bactericidal activity against Staphylococcus epidermidis ATCC 12228; type: functional; details: read-out: MBC99.9; procedure, shortened: as §1
Escherichia coli [27] = assay: Bactericidal activity against Escherichia coli 1005; type: functional; details: read-out: MBC99.9; procedure, shortened: as §1
Candida albicans [28] = assay: Fungicidal activity against Candida albicans 58288 after 96 hrs; type: functional; details: Candida albicans, 58288, 96 h; read-out: MFC99.9; procedure, shortened: as §4
Staphylococcus aureus [29] = assay: Bactericidal activity against Staphylococcus aureus ATCC 25923; type: functional; details: read-out: MBC99.9; procedure, shortened: as §1
Escherichia coli [30] = assay: Antibacterial activity against Escherichia coli ATCC 25922 after 24 hrs; type: functional; details: ATCC 25922, 24 h; procedure, shortened: as §2

H-RRLRLLLRLRR-NH2
16 µM: MBC (Staphylococcus aureus [9]) | MBC (Staphylococcus aureus [11]) | MIC95 (Staphylococcus aureus [21])
8 µM: MIC (Escherichia coli [1]) | MIC95 (Candida albicans [3]) | MIC (Candida albicans [7]) | MFC (Candida albicans [10]) | MIC (Candida albicans [12]) | MFC (Candida albicans [17]) | MFC (Pichia kudriavzevii) | MIC95 (Candida albicans [20]) | MIC95 (Staphylococcus aureus [22]) | MIC (Candida albicans [24]) | MIC (Candida albicans [25]) | MFC (Candida albicans [28]) | MBC (Staphylococcus aureus [29])
4 µM: MBC (Salmonella typhimurium) | MIC (Escherichia coli [4]) | MIC95 (Candida albicans [8]) | MFC (Candida albicans [13]) | MBC (Escherichia coli [14]) | MIC (Escherichia coli [15]) | MIC95 (Candida albicans [16]) | MIC (Escherichia coli [18]) | MIC95 [23] | MBC [26] | MBC (Escherichia coli [27]) | MIC95 (Escherichia coli [30])
32 µM: MIC (Candida albicans [5])
2 µM: MIC95 [2] | MFC (Candida albicans [6]) | MIC95 (Candida tropicalis)
64 µM: MFC (Candida parapsilosis) | MIC (Candida albicans [19])

H-RRWRWWWRWRR-NH2
4 µM: MIC (Escherichia coli [1]) | MIC95 (Candida albicans [3]) | MIC (Escherichia coli [4]) | MFC (Candida albicans [6]) | MIC (Candida albicans [7]) | MIC95 (Candida albicans [8]) | MBC (Staphylococcus aureus [11]) | MIC (Candida albicans [12]) | MFC (Candida albicans [13]) | MBC (Escherichia coli [14]) | MIC (Escherichia coli [15]) | MIC95 (Candida albicans [16]) | MFC (Candida albicans [17]) | MIC (Escherichia coli [18]) | MIC95 (Staphylococcus aureus [22]) | MIC95 [23] | MIC (Candida albicans [24]) | MIC (Candida albicans [25]) | MBC (Escherichia coli [27]) | MIC95 (Escherichia coli [30])
16 µM: MFC (Candida parapsilosis)
8 µM: MBC (Salmonella typhimurium) | MIC (Candida albicans [5]) | MBC (Staphylococcus aureus [9]) | MFC (Candida albicans [10]) | MIC (Candida albicans [19]) | MIC95 (Candida albicans [20]) | MBC [26] | MFC (Candida albicans [28]) | MBC (Staphylococcus aureus [29])
2 µM: MIC95 [2] | MIC95 (Candida tropicalis) | MFC (Pichia kudriavzevii) | MIC95 (Staphylococcus aureus [21])

H-RWRWWWRWR-NH2
16 µM: MIC (Candida albicans [5]) | MBC (Staphylococcus aureus [11]) | MFC (Candida albicans [13])
4 µM: MBC (Salmonella typhimurium) | MIC (Escherichia coli [1]) | MIC (Escherichia coli [4]) | MIC95 (Candida albicans [8]) | MBC (Escherichia coli [14]) | MFC (Candida albicans [17]) | MIC (Escherichia coli [18]) | MIC95 (Staphylococcus aureus [21]) | MIC95 [23] | MBC (Escherichia coli [27]) | MIC95 (Escherichia coli [30])
8 µM: MIC95 (Candida albicans [3]) | MFC (Candida albicans [6]) | MIC (Candida albicans [7]) | MFC (Candida albicans [10]) | MIC (Candida albicans [12]) | MIC95 (Candida albicans [16]) | MFC (Pichia kudriavzevii) | MIC95 (Candida albicans [20]) | MIC (Candida albicans [24]) | MIC (Candida albicans [25]) | MBC [26] | MFC (Candida albicans [28]) | MBC (Staphylococcus aureus [29])
32 µM: MFC (Candida parapsilosis) | MIC (Candida albicans [19])
2 µM: MIC95 [2] | MBC (Staphylococcus aureus [9]) | MIC95 (Candida tropicalis) | MIC (Escherichia coli [15]) | MIC95 (Staphylococcus aureus [22])
